The MIC is the least concentration at which growth counts as inhibited. Usually efflux ratio stands for a quotient of directional permeabilities that is used to spot active efflux.

The subject of series [1] is Acinetobacter baumannii. Put plainly: Growth inhibition of Acinetobacter baumannii ATCC 19606 after 48 hrs by resazurin dye based microdilution method. Particulars: ATCC 19606 = CIP 70.34 = JCM 6841, 48 h. It counts as functional. The method in brief:
(§1)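 A. baumannii ATCC 19606 grown in tryptic soy broth, 37 °C with shaking, to mid-log (OD 0.5). Cultures treated with serial dilutions of inhibitor (DMSO stock 1 mg/100 μL), 48 h at 37 °C. Resazurin then added, 1 h at 37 °C with shaking. MIC is the lowest concentration staying blue; MBC is blue retained over 4 h, with CFU plating if needed (99.9% kill).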
(Alamar Blue is a resazurin reagent that responds to reducing activity.)

Series [2] deals with Acinetobacter baumannii. In words: Synergistic antibacterial activity against Acinetobacter baumannii ATCC 19606 at 60:1 compound to doxycycline ratio after 48 hrs by resazurin dye based microdilution broth checkerboard method. It counts as functional. As to conditions: ATCC 19606 = CIP 70.34 = JCM 6841, 48 h. The method in brief: (§2)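 Checkerboard broth microdilution of drug pairs in tryptic soy broth on mid-log cultures (OD 0.5), 48 h at 37 °C. Growth read by resazurin (pink growth, blue no growth). MBC is blue retained over 4 h, CFU plating where needed. ΣFIC = C_A/MIC_A + C_B/MIC_B, taken at the growth/no-growth interface wells; ΣFIC <0.5 counts as synergy.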

For series [3], the system named is Acinetobacter baumannii. In words: Bactericidal activity against Acinetobacter baumannii ATCC 19606 after 48 hrs by resazurin dye based microdilution method. In kind it is functional. Particulars: ATCC 19606 = CIP 70.34 = JCM 6841, 48 h, read-out: MBC99.9. The method in brief: as §1
Series [4] relates to Acinetobacter baumannii. Put plainly: Synergistic antibacterial activity against multidrug-resistant Acinetobacter baumannii ATCC […] at 2:1 compound to doxycycline ratio after 48 hrs by resazurin dye based microdilution broth checkerboard method. It counts as functional. Particulars: ATCC BAA 18002, 48 h. The method in brief: (§3)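 Microdilution broth checkerboard of the compound combined with doxycycline, using the resazurin broth method (48 h, 37 °C, blue = no growth). ΣFIC = C_A/MIC_A + C_B/MIC_B, taken at the growth–no growth interface wells; ΣFIC below 0.5 is scored as synergy. MBC for the fixed-ratio combinations read as the 4 h resazurin endpoint.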

In series [5] the test system is Klebsiella pneumoniae. In words: Synergistic antibacterial activity against Klebsiella pneumoniae ATCC 8047 at 35:1 compound to doxycycline ratio after 48 hrs by resazurin dye based microdilution broth checkerboard method. As to conditions: ATCC 8047, 48 h. It counts as functional. The method in brief: as §2
Series [6] relates to Klebsiella pneumoniae. In words: Synergistic antibacterial activity against Klebsiella pneumoniae ATCC 8047 at 2:1 compound to doxycycline ratio after 48 hrs by resazurin dye based microdilution broth checkerboard method. It counts as functional. As to conditions: ATCC 8047, 48 h. The method in brief:
as §3

The next series deals with Escherichia coli. Put plainly: Synergistic antibacterial activity against Escherichia coli ATCC 10798 at 35:1 compound to doxycycline ratio after 48 hrs by resazurin dye based microdilution broth checkerboard method. It counts as functional. As to conditions: ATCC 10798, 48 h. The method in brief:
as §2

The subject of a further series is Pseudomonas aeruginosa. Put plainly: Synergistic bactericidal activity against Pseudomonas aeruginosa ATCC 27853 at 2:1 compound to doxycycline ratio after 48 hrs by resazurin dye based microdilution broth checkerboard method. In kind it is functional. Particulars: ATCC 27853, 48 h, read-out: MBC99.9. The method in brief:
as §2

Series [7] relates to Mycobacterium tuberculosis. Put plainly: Synergistic bactericidal activity against Mycobacterium tuberculosis H37Rv at 2:1 compound to doxycycline ratio after 48 hrs by resazurin dye based microdilution broth checkerboard method. It counts as functional. Particulars: read-out: MBC99.9.
Series [8] is described as follows: Protein binding in rat plasma at 500 to 5000 ng/ml after 4 hrs by LC/MS analysis. It counts as ADME, cell-free. The method in brief: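 Equilibrium dialysis (MWCO 6000–8000) of Sprague-Dawley rat plasma (lithium heparin) spiked at 500 and 5000 ng/mL, in duplicate, against isotonic phosphate buffer pH 7.4. 4 h at 37 °C, about 100 rpm. Methanol with internal standard, LC-MS. Free fraction = buffer/plasma concentration; reported as % bound. Verapamil as reference.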

Series [9] concerns Acinetobacter baumannii. Put plainly: Synergistic antibacterial activity against Acinetobacter baumannii ATCC 19606 infected in C57BL/6 mouse assessed as survival rate at compound to doxycycline ratio of 35:1 at 60 mg/kg, ip administered as single dose measured for 5 days (reference value: <20%). As to conditions: ATCC 19606 = CIP 70.34 = JCM 6841, ip, 120 h. It counts as functional. The method in brief:
(§4)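 C57BL/6 mice (n = 5 per group; 4 untreated controls) infected intraperitoneally with A. baumannii ATCC19606 grown at 37 °C and collected by centrifugation, at a dose giving 75% death. Single intraperitoneal dose (2 to 60 mg/kg) given 1 h after infection. Mice monitored for 5 days, with death as the end point; survival rate recorded.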

Series [10] relates to Acinetobacter baumannii. Put plainly: Synergistic antibacterial activity against Acinetobacter baumannii ATCC 19606 infected in C57BL/6 mouse assessed as survival rate at compound to doxycycline ratio of 35:1 at 20 mg/kg, ip administered as single dose measured for 5 days (reference value: <20%). As to conditions: ATCC 19606 = CIP 70.34 = JCM 6841, ip, 120 h. In kind it is functional. The method in brief: as §4

The nature of series [11]: Efflux ratio of apparent permeability in human Caco2 cells. In kind it is ADME, cell-based. Particulars: Caco-2.

Converted amounts (≈) assume the structure as drawn.

`C=C[C@]1(C)C[C@@H](OC(=O)CSC(C)(C)CNC(=O)[C@H](N)C(C)C)[C@]2(C)[C@H](C)CC[C@]3(CC[C@@H](O)[C@H]32)[C@@H](C)[C@@H]1O`: the MIC in the series on Acinetobacter baumannii [1] stood at 1.75 µg/mL (≈ 3.09 µM); in the series with Acinetobacter baumannii [2], 0.5 µg/mL; with Acinetobacter baumannii [4] it was 1.56 µg/mL; with Klebsiella pneumoniae [5], 0.78 µg/mL; in the series on Klebsiella pneumoniae [6], 0.78 µg/mL; in the series with Escherichia coli, 0.25 µg/mL. Also, the MBC is 3.13 to 6.25 µg/mL (≈ 5.52 to 11 µM) in the series on Acinetobacter baumannii [3], 12.5 µg/mL in the series with Pseudomonas aeruginosa and 6.25 µg/mL in [7]. The PPB in series [8] was 76.9%. Moreover, the survival at 60 mg/kg with Acinetobacter baumannii [9] was determined as 100%. The survival at 20 mg/kg with Acinetobacter baumannii [10] amounted to 100%. In series [11], the efflux ratio was 5.

The values above are taken from ChEMBL document CHEMBL4177542, “A New Combination of a Pleuromutilin Derivative and Doxycycline for Treatment of Multidrug-Resistant Acinetobacter baumannii” (J Med Chem, 2017).
